# Experiments:
# [1] = system: expressed human CYP enzymes; assay: Reaction phenotyping with twelve expressed CYP enzymes; type: in vitro ADME
# Method in brief: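 Twelve expressed human CYPs (1–1.2 mg/mL) with test compound 0.16–80 μM, NADPH 1 mM and MgCl2 in 50 mM Tris-HCl pH 7.4, 37 °C, 60 min. Controls lacked NADPH. Acetonitrile quench, then UHPLC-UV/Q-TOF MS. Formation rates given as pmol/min/mg protein. Kinetics fitted after Eadie–Hofstee inspection; CLint = Vmax/Km; triplicate.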
# [2] = system: recombinant human UGT isoforms; assay: Reaction phenotyping with twelve recombinant UGT isoforms; type: in vitro ADME
# [3] = target: human carboxylesterase 2; details: ref Li et al., 2015, cited from earlier work
# [4] = system: HepG2 hepatocellular carcinoma cell line; details: cited from earlier work
# [5] = target: T1, UGT1A1 (Homo sapiens, UniProt P22309); assay: Glucuronidation of CA by recombinant UGT1A1; type: in vitro ADME; details: formation of the glucuronide from CA
# T1 sequence (P22309 26-533): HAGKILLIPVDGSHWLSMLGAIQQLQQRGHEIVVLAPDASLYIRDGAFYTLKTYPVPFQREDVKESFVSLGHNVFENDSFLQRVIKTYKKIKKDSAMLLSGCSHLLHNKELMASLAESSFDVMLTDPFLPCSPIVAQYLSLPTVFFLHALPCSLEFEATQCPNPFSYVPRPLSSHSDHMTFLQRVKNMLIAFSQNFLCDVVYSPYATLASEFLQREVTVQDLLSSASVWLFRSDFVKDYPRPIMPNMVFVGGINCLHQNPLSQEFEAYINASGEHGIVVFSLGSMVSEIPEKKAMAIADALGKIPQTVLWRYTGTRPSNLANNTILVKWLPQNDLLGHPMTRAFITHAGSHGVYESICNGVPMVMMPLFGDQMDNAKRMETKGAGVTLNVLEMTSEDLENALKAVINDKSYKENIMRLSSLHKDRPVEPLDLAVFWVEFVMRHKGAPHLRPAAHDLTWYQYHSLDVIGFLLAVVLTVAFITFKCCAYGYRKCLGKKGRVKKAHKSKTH
# [6] = system: pooled HLM; assay: Glucuronidation of CA in pooled HLM; type: in vitro ADME, human; details: higher than phase I metabolism
# Method in brief: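 Pooled human liver microsomes (1 mg/mL) with test compound 0.16–80 μM, UDPGA 3.5 mM, alamethicin 22 μg/mL, saccharolactone 4.4 mM and MgCl2 0.88 mM in Tris-HCl pH 7.4, 37 °C for 60 min. Phase I run in parallel with 1 mM NADPH. Metabolites quantified by UHPLC-UV (270 nm) as parent equivalents; kinetics fitted by model, CLint = Vmax/Km; triplicate.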
# [7] = target: T2, MRP4 (Homo sapiens, UniProt O15439); assay: Glucuronide excretion in HeLa1A1 cells with knock-down of MRP4; type: cell-based; details: knock-down of MRP4 transporter
# T2 sequence (O15439 1-1325): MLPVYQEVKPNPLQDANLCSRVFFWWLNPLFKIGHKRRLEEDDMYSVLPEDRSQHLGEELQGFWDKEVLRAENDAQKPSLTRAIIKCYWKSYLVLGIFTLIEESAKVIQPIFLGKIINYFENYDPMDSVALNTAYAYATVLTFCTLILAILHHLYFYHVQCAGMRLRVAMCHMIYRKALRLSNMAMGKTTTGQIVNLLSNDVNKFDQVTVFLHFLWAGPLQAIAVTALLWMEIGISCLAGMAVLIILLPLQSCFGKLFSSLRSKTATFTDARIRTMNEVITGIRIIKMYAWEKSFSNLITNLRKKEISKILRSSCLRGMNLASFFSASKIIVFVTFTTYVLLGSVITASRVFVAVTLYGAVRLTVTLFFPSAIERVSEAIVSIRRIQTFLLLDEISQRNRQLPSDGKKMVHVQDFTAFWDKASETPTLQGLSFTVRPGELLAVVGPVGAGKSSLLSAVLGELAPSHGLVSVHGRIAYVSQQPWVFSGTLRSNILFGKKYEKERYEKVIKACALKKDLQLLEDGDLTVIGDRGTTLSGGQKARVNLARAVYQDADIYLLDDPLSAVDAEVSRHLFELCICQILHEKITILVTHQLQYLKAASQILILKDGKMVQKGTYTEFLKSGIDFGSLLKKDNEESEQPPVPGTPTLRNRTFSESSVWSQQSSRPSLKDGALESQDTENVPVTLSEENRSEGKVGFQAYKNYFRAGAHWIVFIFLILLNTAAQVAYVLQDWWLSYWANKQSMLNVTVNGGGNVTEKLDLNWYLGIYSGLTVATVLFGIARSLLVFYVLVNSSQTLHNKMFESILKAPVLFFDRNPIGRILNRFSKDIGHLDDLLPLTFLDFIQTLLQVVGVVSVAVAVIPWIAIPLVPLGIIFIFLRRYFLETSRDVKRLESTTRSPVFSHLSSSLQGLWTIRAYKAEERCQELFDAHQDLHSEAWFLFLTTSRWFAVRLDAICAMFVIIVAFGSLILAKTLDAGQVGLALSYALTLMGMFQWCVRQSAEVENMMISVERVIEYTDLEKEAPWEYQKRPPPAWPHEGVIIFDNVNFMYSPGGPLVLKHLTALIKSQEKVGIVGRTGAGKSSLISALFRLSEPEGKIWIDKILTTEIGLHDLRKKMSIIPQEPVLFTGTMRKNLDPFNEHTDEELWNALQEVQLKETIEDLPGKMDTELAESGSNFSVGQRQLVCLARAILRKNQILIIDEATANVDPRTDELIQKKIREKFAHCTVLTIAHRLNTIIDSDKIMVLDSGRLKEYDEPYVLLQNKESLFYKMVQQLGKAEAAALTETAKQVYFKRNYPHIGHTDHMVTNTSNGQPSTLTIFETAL
# Method in brief: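 HeLa1A1 cells at ~50% confluence transiently transfected with transporter shRNA plasmid (10 μg/mL); medium replaced at 6 h; scrambled shRNA as control. At confluence cells washed and incubated with test compound in HBSS. Extracellular glucuronide sampled over 2 h and intracellular glucuronide measured at the end. ER = V·dC/dt, CLapp = ER/Ci, fmet calculated; triplicate.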
# [8] = rat, in vivo, cited from earlier work
# [9] = target: T1, UGT1A1; type: in vitro ADME; details: panel of HLMs (n = 9), substrate 10 μM, p = 0.049
smiles,measurement,setting,value
"CC(C)=CCC/C(C)=C/Cc1cc(-c2coc3cc(O)ccc3c2=O)ccc1O [CA, Corylifol A]",metabolism of CA,"[1]; CYP1A2, 1B1, 2A6, 2B6, 2E1, 3A4 and 3A5",cannot metabolize CA at all
same,CLint values (phase I metabolic activities),"[1]; range over CYP1A1, 2C8 and 2C19",13.01 to 49.36 µL/min/mg
same,catalytic activity to CA-glucuronidation,"[2]; UGT1A1, 1A7, 1A8 and 1A9",strong catalytic activity
same,catalytic activity to CA-glucuronidation,"[2]; UGT1A3, 1A4, 2B4 and 2B7",weak catalytic activity
same,IC50,"[3]; read-out: IC50, human carboxylesterase 2",620 nM
same,Ki,"[3]; read-out: Ki, human carboxylesterase 2",870 nM
same,"IC50, cytotoxic activity",[4],4.6 µg/mL
same,CLint,[5],284.07 µL/min/mg
same,intrinsic clearance value of glucuronidation relative to phase I metabolism,[6],4 fold
same,fmet value of CA,[7],significant decrease
same,maximal plasma concentration (Cmax) of CA,[8]; 2 g/kg,8.87 ng/mL
same,Cmax of CA,"[8]; po, 1.2 g/kg",1.70 ng/mL
same,correlation (r) between CA-7-O-glucuronidation and β-estradiol-3-O-glucuronidation,[9],0.668
